Screens (PubChem BioAssay)
MT stabilizer = stabilizes microtubules in HeLa cells; HeLa tubulin immunostaining HCS, 24 h; share of cells brighter than vehicle mean+2SD; % tubulin-high responders, % at 10 µM; 0.83% of 200,000 active; AID 2205;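 active = plate Z-score above 3 for both tubulin-high and condensed-nucleus cell shares, with cell loss under 80%, at 10 µM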;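 also: anti alpha tubulin signal scored within the nucleus-defined area of each cell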
ABCG2 inh = human ABCG2 inhibition, ABCB1 as counter-screen; Q9UNQ0; IgMXP3 cells, JC-1 efflux, flow cytometry; inhibition, % at 6.6 µM; 0.1% of 190,000 active; AID 1325;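 active = inhibition above 80%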;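 also: 0% = DMSO and 100% = nicardipine control wells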
Target sequence (Q9UNQ0 whole entry, looked up): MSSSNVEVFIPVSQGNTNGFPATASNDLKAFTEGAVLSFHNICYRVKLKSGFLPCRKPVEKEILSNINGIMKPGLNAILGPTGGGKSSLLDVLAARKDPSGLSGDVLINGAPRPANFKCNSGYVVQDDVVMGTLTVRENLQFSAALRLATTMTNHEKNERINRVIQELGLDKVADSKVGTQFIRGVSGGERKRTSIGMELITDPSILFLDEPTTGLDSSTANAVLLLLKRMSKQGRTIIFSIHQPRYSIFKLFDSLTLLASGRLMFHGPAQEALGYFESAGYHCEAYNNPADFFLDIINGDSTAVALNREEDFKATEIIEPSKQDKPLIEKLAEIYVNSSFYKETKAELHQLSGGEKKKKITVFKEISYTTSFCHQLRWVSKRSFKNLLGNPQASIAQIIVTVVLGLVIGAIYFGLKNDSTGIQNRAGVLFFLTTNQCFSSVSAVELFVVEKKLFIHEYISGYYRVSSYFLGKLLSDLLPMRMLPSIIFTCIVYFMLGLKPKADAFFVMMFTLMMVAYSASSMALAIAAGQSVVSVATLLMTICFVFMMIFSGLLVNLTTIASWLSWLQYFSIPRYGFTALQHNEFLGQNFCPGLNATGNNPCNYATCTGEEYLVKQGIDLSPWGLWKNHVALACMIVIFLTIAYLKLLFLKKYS
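System: two drug-resistant human cell lines, ABCG2 and ABCB1; controls: nicardipine high and DMSO low controls; times: 10 min exposure at 25 °C with rotation, no wash; detection: flow cytometry of retained JC-1 fluorescence; read-out basis: percent efflux inhibition, scaled nicardipine 100% to DMSO 0%; doses: one concentration, 6.6 µM final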
b-catenin transl = alters nuclear translocation of beta-catenin in HeLa cells; nuclear translocation activity, % at 5 µM; immunofluorescence imaging; 0.3% of 190,000 active; AID 1665;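 active = nuclear translocation activity above 50% at 5 µM, with a well cell count of 50 or more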;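 also: per-cell ratio of nuclear to cytoplasmic median beta-catenin stain intensity; plate controls were DMSO negative control for no effect and GSK-3 inhibitor IX positive control for full effect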
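Test system: human HeLa cell line; Doses: 5 µM primary, 0.02–20 µM confirmation; Incubation: 24 h compound exposure, 37°C; Detection: beta-catenin immunofluorescence imaging with DAPI; Read-out: beta-catenin nuclear/cytoplasmic ratio, % activation.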
ABCB1 inh = blocks JC-1 efflux by human ABCB1 transporter. P08183. inhibition, % at 6.6 µM. CCRF-Adr cells, flow cytometry. 0.067% of 190,000 active; in the data active = inhibition above about 40%;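 also: 0% = vehicle and 100% = reference inhibitor; higher value means more JC-1 retained so stronger ABCB1 efflux block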
PKD1 kinase inh = inhibitors of human PKD1 kinase. Q15139. PKD1 kinase fluorescence polarization assay. inhibition, % (test concentration not listed). 0.056% of 200,000 active. AID 797; in the data active = inhibition above about 50%
An asterisk follows results filed as active; · = no result shown. A selection: hits, their analogues and other compounds. The true share with any hit is near 1%.

SMILES | MT stabilizer | ABCG2 inh | b-catenin transl | ABCB1 inh | PKD1 kinase inh
COc1ccccc1NC(=O)CSc1nc2n[nH]c(C)c2c(=N)n1-c1ccccc1Cl | 3 | -1 | 6 | 0 | -6
Cc1ccc(C)c(NS(=O)(=O)c2ccc3c(c2)Cc2cc(S(=O)(=O)Nc4cc(C)ccc4C)ccc2-3)c1 | 4 | -2 | -1 | 0 | -3
O=C(Nc1ccc(F)cc1)/C(=C1/CCCCCN1)[N+](=O)[O-] | · | · | 1 | · | ·
O=C(N/N=C/c1c(-c2ccccc2)[nH]c2ccccc12)c1cccnc1 | 18* | 12 | 39 | 0 | 6
COc1ccc(NC(=S)N2CCNC(=O)C2CC(=O)Nc2cccc(Cl)c2C)cc1 (configuration not stated) | 2 | 36 | -1 | 1 | 2
CC(OC(=O)CC(NC(=O)c1ccccc1Cl)c1ccccc1)C(=O)Nc1cccc(Cl)c1Cl (configuration not stated) | 2 | 0 | 0 | 0 | -11
CCN(CC)c1ccc(/C=C2\C(=O)c3ccc(C(=O)O)cc3C2=O)cc1 | 4 | 135* | 2 | 88* | -4
O=C(N/N=C\c1cc(Br)cs1)C1COc2ccccc2O1 (configuration not stated) | 43* | 31 | 1 | 1 | -5
N#C/C(=C\c1ccc(N2CCCCC2)o1)C(=O)Nc1cccc(Br)c1 | 15 | 122* | 4 | 60* | 33
COc1cc(C2C3=C(Nc4ncnn42)c2ccccc2CC3)cc(OC)c1OC (configuration not stated) | 18* | 0 | 135* | 0 | -7
COc1ccc(-c2[nH]ncc2CN2CCCC(C(=O)c3cccc(OC)c3)C2)cc1 (configuration not stated) | 3 | 1 | -1 | 0 | 3
COc1cc(NC(=O)C2CC(=O)NC3=C2C(=O)CCC3)c(OC)cc1Cl (configuration not stated) | 3 | 1 | · | 0 | -5
O=C(Nc1cc(Cl)ccc1Cl)c1ccc(-c2ccccc2)cc1 | 3 | 1 | · | 0 | -4
Cc1ccc2nc(NC(=O)c3ccc(OCC4CCCO4)cc3)sc2c1 (configuration not stated) | 3 | -6 | 0 | 0 | 8
Cc1ccc2nc(C3CCCN(C(=S)Nc4cccc(C)c4C)C3)[nH]c2c1 (configuration not stated) | 29* | 6 | 0 | 0 | 8
Cc1ccc(S(=O)(=O)c2c(CO)c(-c3ccccc3)nn2C)cc1 | 3 | -1 | 1 | 0 | -1
O=C(N/N=C/c1ccccc1Cl)c1[nH]c2ccc(Br)cc2c1-c1ccccc1 | 7 | 20 | 94* | 1 | 15
CC(C)c1nc2sc3c(SCC(=O)NCc4ccco4)ncnc3c2c2c1CCC2 | 3 | 3 | 16 | 0 | -4
CC1Cc2ccccc2N1C(=O)COC(=O)c1ccc(Br)o1 (configuration not stated) | 2 | 15 | -5 | 0 | 0
CCOc1ccccc1NC(=O)CC1Nc2cc(C)c(C)cc2NC1=O (configuration not stated) | 23* | 2 | · | 0 | -7
O=C(CNC(=S)N(CCCN1CCOCC1)Cc1cccs1)N1CCCC1 | 3 | 6 | 0 | 2 | 12
CN(C)c1ccc(-c2nn3c(-c4ccccc4Cl)nnc3s2)cc1 | 29* | 2 | 78* | 1 | 6
CC(=O)N1N=C(c2cccc([N+](=O)[O-])c2)OC1c1cccc(Br)c1 (configuration not stated) | 24* | 6 | 66* | 2 | -1
Cc1ccc(C(=O)N2C(CC(=O)Nc3ccc(Cl)cc3)C(=O)NC3CCCCC32)cc1 (configuration not stated) | 20* | 6 | 0 | 1 | 6
CCN(CC)S(=O)(=O)c1ccc2[nH]cc(C(=O)NCCC3=CCCCC3)c(=O)c2c1 | 33* | -1 | 0 | -1 | 4
SMILES | MT stabilizer | ABCG2 inh | b-catenin transl | ABCB1 inh | PKD1 kinase inh
CN(C)CCCNS(=O)(=O)c1ccc(N2CCC(c3ccc(Cl)cc3)=N2)cc1 | 2 | -1 | 73* | 0 | -2
CCCOc1ccc2ccccc2c1/C=N/n1c(C)nnc1-n1nc(C)cc1C | 55* | 49 | 168* | 2 | -9
c1ccc(-n2cnc3cc(NCc4ccco4)ccc32)cc1 | 15 | 12 | 14 | 1 | 1
COc1ccc(CCN2C(=O)c3[nH]nc(-c4ccccc4O)c3C2c2cccc(Cl)c2)cc1 (configuration not stated) | 20* | -1 | 3 | -2 | -4
Brc1ccc2c(c1)C(c1cccnc1)=NNC(c1cccs1)=N2 | 18* | 14 | 18 | 1 | -5
CCOC(=O)C(C)Oc1cccc2c(=O)n(CC(=O)NCc3ccc(F)cc3)ccc12 (configuration not stated) | · | · | 106* | · | ·
Cc1cc(NC(=O)COC(=O)c2ccc(S(=O)(=O)N3CCCc4ccccc43)cc2)no1 | 35* | 4 | 70* | 1 | -13
COc1ccc2c(c1)C(C)=CC(C)(C)N2S(=O)(=O)c1ccc(Br)cc1 | 5 | 2 | 76* | 0 | 0
O=C1/C(=C\c2ccccc2)CCc2c1[nH]c1ccccc21 | 21* | 1 | 0 | 0 | 2
Cc1ccccc1C(=O)N1CCN(c2ccccn2)CC1 | 3 | -1 | -6 | 0 | -6
COc1ccc(CCNC(=O)COC(=O)/C=C/c2cc(OC)c(OC)c(OC)c2)cc1OC | 2 | 60 | 2 | 0 | 3
Cn1c(=O)c2c(nc(CN3CCC(C(N)=O)CC3)n2CCc2ccccc2)n(C)c1=O | 2 | 2 | 114* | 0 | -6
COc1cccc(C(=O)Nc2sc3c(c2C#N)CCN(C(C)=O)C3)c1 | 28* | 4 | 53* | 0 | -3
O=C(c1cc([N+](=O)[O-])ccc1N1CCCCC1)N1CCc2ccccc21 | 17* | 25 | 0 | 2 | 3
COc1ccccc1N1CCN(c2nc(C)nc3c2oc2ccccc23)CC1 | 20* | 13 | 81* | 5 | 14
O=C(COc1nsnc1N1CCOCC1)N/N=C/c1ccccc1O | 1 | 13 | · | 1 | 7
Oc1ccc(O)c(Cc2nc3ccccc3s2)c1 | 13* | -2 | 0 | -1 | 0
COc1cc(C(=S)N2CCCC2)cc(OC)c1O | 2 | 1 | · | 0 | -1
COc1cccc(N2CCN(c3ncnc4c3[nH]c3ccc(F)cc34)CC2C)c1 (configuration not stated) | 26* | 7 | 0 | 2 | -7
O=S(=O)(c1ccc(N2CCC(c3ccc(Cl)cc3)=N2)cc1)N(CCO)CCO | 2 | 11 | -2 | 0 | 5
O=C(Nc1ccc(NC(=S)NC(=O)C(c2ccccc2)c2ccccc2)cc1)c1ccccc1 | 40* | · | · | · | -4
CCOc1ccc(C(=O)c2cc([N+](=O)[O-])ccc2N2CCOCC2)cc1 | 15* | 5 | 37 | · | -1
CC1=C(C(=O)c2ccccc2)C(c2ccc(O)cc2)NC(=S)N1 (configuration not stated) | · | · | 0 | · | ·
